Measurements: ChEMBL document CHEMBL1142636 (2000)
Active and inactive are the calls of the source.

Columns and labels:
Assay type in all cases: functional
SW-620 = assay: Growth inhibition of human SW620 cells
In short: (§1)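 Tested at the NCI in its human disease-oriented in vitro screen of 60 tumour cell lines, following the Monks et al. methods. Activity is expressed as GI50, given as log molar values.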

MDA-N = assay: Growth inhibition of human MDA-N cells
NCI/ADR-RES = assay: Growth inhibition of human MCF7/ADR-RES cells
BT-549 = assay: Growth inhibition of human BT549 cells
LOX IMVI = assay: Growth inhibition of human LOX IMVI cells
K562 = assay: Growth inhibition of human K562 cells
OVACR5 = assay: Growth inhibition of human OVACR5 cells
HOP-62 = assay: Growth inhibition of human HOP62 cells
NCI-H226 = assay: Growth inhibition of human NCI-H226 cells
T47D = assay: Growth inhibition of human T47D cells; in short: as §1
MCF7 = assay: Growth inhibition of human MCF7 cells
MOLT-4 = assay: Growth inhibition of human MOLT4 cells
SK-MEL-28 = assay: Growth inhibition of human SK-MEL-28 cells; in short: as §1
SF-539 = assay: Growth inhibition of human SF539 cells; in short: as §1
HCT-116 = assay: Growth inhibition of human HCT116 cells
SF-268 = assay: Growth inhibition of human SF268 cells; in short: as §1
CCRF-CEM = assay: Growth inhibition of human CCRF-CEM cells
SNB-19 = assay: Growth inhibition of human SNB19 cells; in short: as §1
Malme-3M = assay: Growth inhibition of human MALME-3M cells
A549 = assay: Growth inhibition of human A549 cells
UO-31 = assay: Growth inhibition of human UO31 cells; in short: as §1
M14 = assay: Growth inhibition of human M14 cells
U-251 = assay: Growth inhibition of human U251 cells; in short: as §1
UACC-257 = assay: Growth inhibition of human UACC257 cells; in short: as §1
KM-20L2 = assay: Growth inhibition of human KM20L2 cells
EKVX = assay: Growth inhibition of human EKVX cells
LXFL 529 = assay: Growth inhibition of human LXFL529 cells
MDA-MB-435 = assay: Growth inhibition of human MDA-MB-435 cells
786-0 = assay: Growth inhibition of human 786-0 cells
HL-60(TB) = assay: Growth inhibition of human HL60(TB) cells
DMS144 = assay: Growth inhibition of human DMS144 cells
SN12C = assay: Growth inhibition of human SN12C cells; in short: as §1
SK-OV-3 = assay: Growth inhibition of human SK-OV-3 cells; in short: as §1
UACC-62 = assay: Growth inhibition of human UACC62 cells; in short: as §1
NCI-H23 = assay: Growth inhibition of human NCI-H23 cells
OVACR3 = assay: Growth inhibition of human […] cells
CAKI-1 = assay: Growth inhibition of human CAKI1 cells
DU-145 = assay: Growth inhibition of human DU145 cells
OVACR8 = assay: Growth inhibition of human OVACR8 cells
SK-MEL-5 = assay: Growth inhibition of human SK-MEL-5 cells; in short: as §1
MDA-MB-231 = assay: Growth inhibition of human MDA-MB-231 cells
SF-295 = assay: Growth inhibition of human SF295 cells; in short: as §1
RPMI8266 = assay: Growth inhibition of human RPMI8266 cells
HOP-18 = assay: Growth inhibition of human HOP18 cells
A498 = assay: Growth inhibition of human A498 cells
COLO 205 = assay: Growth inhibition of human COLO205 cells
KM12 = assay: Growth inhibition of human KM12 cells
XF498 = assay: Growth inhibition of human XF498 cells; in short: as §1
DMS-273 = assay: Growth inhibition of human DMS273 cells
DLD-1 = assay: Growth inhibition of human DLD1 cells
PC-3 = assay: Growth inhibition of human PC3 cells
SK-MEL-2 = assay: Growth inhibition of human SK-MEL-2 cells; in short: as §1
NCI-H322M = assay: Growth inhibition of human NCI-H322M cells
OVACR4 = assay: Growth inhibition of human OVACR4 cells
ACHN = assay: Growth inhibition of human ACHN cells
M19-MEL = assay: Growth inhibition of human M19-MEL cells
RXF 393 = assay: Growth inhibition of human […] cells
TK-10 = assay: Growth inhibition of human TK10 cells; in short: as §1
SNB-75 = assay: Growth inhibition of human SNB75 cells; in short: as §1
HCT-15 = assay: Growth inhibition of human HCT15 cells
HT-29 = assay: Growth inhibition of human HT29 cells
NCI-H522 = assay: Growth inhibition of human NCI-H522 cells
SR = assay: Growth inhibition of human SR cells; in short: as §1
HCC 2998 = assay: Growth inhibition of human HCC2998 cells
Hs-578T = assay: Growth inhibition of human HS578T cells
HOP-92 = assay: Growth inhibition of human HOP92 cells
NCI-H460 = assay: Growth inhibition of human NCI-H460 cells
IGROV-1 = assay: Growth inhibition of human IGROV1 cells

Measured: Activity

COc1ccc2c([nH]c3c(O)c(-c4c(C)cc5c([nH]c6c(CC=C(C)C)c(OC)ccc65)c4O)c(C)cc32)c1CC=C(C)C
inactive: all assays above
